The source of these data is ChEMBL document CHEMBL1629540 (J Med Chem, 2010).

A short description of assay [1]: Displacement of [3H]AMPA from AMPA receptor in rat brain membrane. Type of assay: cell membranes. The method, boiled down: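 Rat cortical synaptosomal membranes, competition with 5 nM [3H]AMPA (55.5 Ci/mmol). IC50 given as the antilog of the mean log value from three individual experiments.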
A general note: Displacement assays read how much labelled ligand stays bound in the presence of the test substance.

Assay [2] in a line: Displacement of [3H]KA from kainate receptor in rat brain membrane. The class given is cell membranes. The method, boiled down: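 Rat cortical synaptosomal membranes, competition with 5 nM [3H]KA (58.0 Ci/mmol). IC50 given as the antilog of the mean log value from three individual experiments.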
In assay [3] the target is Glutamate NMDA receptor. Description: Displacement of [3H]CGP39653 from NMDA receptor in rat brain membrane. Type of assay: cell membranes.
Assay [4] has as its target T1, Glutamate receptor 1 (Rattus norvegicus, UniProt P19490). The assay is described as follows: Displacement of [3H[AMPA from rat recombinant GluA1o expressed in […] cells. Type of assay: cell-based. In short, it runs like this:
(§1)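 Competition binding to membranes from Sf9 cells infected with recombinant baculovirus encoding rat flop GluA subunits. Radioligand 2-5 nM (RS)-[3H]AMPA, 12-16 ligand concentrations. At least three experiments, each in triplicate, reported as Ki mean ± SEM.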

Assay [5] has as its target T2, Glutamate receptor 3 (Rattus norvegicus, UniProt P19492). Description: Displacement of [3H[AMPA from rat recombinant GluA3o expressed in […] cells. The class given is cell-based. In short, it runs like this: as §1
The target in assay [6] is T3, Glutamate receptor 4 (Rattus norvegicus, UniProt P19493). Description: Displacement of [3H[AMPA from rat recombinant GluA4o expressed in […] cells. The class given is cell-based. The method, boiled down:
as §1

Assay [7] deals with Glutamate receptor ionotropic, kainate 1 (Rattus norvegicus, UniProt P22756). Description: Displacement of [3H[SYM2081 from rat recombinant GluK1(Q)1b expressed in […] cells. Type of assay: cell-based.
For assay [8], the target named is Glutamate receptor ionotropic, kainate 2 (Rattus norvegicus, UniProt P42260). The assay is described as follows: Displacement of [3H[SYM2081 from rat recombinant GluK2(VCR)a expressed in […] cells. The class given is cell-based. The method, boiled down: (§2)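 Competition binding to membranes from Sf9 cells infected with recombinant baculovirus encoding rat GluK subunits. Radioligand 1-5 nM [3H]SYM2081 (47.9 Ci/mmol), 12-16 ligand concentrations. At least three experiments, each in triplicate, reported as Ki mean ± SEM.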

The target in assay [9] is T4, Glutamate receptor 2 (Rattus norvegicus, UniProt P19491). Description: Agonist activity at rat recombinant GluA2(Q)i expressed in Xenopus laevis oocytes by two-electrode voltage clamp assay. Type of assay: functional, cell-based, Oocyte. In short, it runs like this:
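Homomeric rat GluA2(Q) flip receptors expressed in Xenopus laevis oocytes and recorded by two-electrode voltage clamp. Agonist-evoked currents were normalised to the maximum response in each oocyte. EC50 was obtained by fitting the concentration-response data to a logistic equation giving Imax and the Hill coefficient.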

Assay [10] concerns the target Glutamate receptor ionotropic, kainate 3 (Rattus norvegicus, UniProt P42264). The assay is described as follows: Displacement of [3H[SYM2081 from rat recombinant GluK3a expressed in […] cells. Type of assay: cell-based. In short, it runs like this:
as §2

Assay [11] deals with T1, Glutamate receptor 1. The assay is described as follows: Agonist activity at rat recombinant GluA1i expressed in Xenopus laevis oocytes by two-electrode voltage clamp assay. The class given is functional, cell-based, Oocyte. The method, boiled down: (§3)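 Rat homomeric flip-isoform GluA subunits expressed in Xenopus laevis oocytes, measured by two-electrode voltage clamp. Highest concentration tested 3 mM. Responses normalized to the maximum response in each oocyte. Three to five experiments per receptor, each in duplicate. EC50 obtained by fitting I = Imax/(1 + (10^logEC50/10^log[A])^nH), giving Imax and Hill coefficient.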

Assay [12] deals with T2, Glutamate receptor 3. Description: Agonist activity at rat recombinant GluA3i expressed in Xenopus laevis oocytes by two-electrode voltage clamp assay. Type of assay: functional, cell-based, Oocyte. In short, it runs like this:
as §3

Assay [13] concerns the target T3, Glutamate receptor 4. The assay is described as follows: Agonist activity at rat recombinant GluA4i expressed in Xenopus laevis oocytes by two-electrode voltage clamp assay. The class given is functional, cell-based, Oocyte. The method, boiled down:
as §3
On the technique in general: In two-electrode clamp one electrode senses voltage and the other passes current.

Assay [14] deals with Glutamate receptor 2 (Homo sapiens, UniProt P42262). Description: Displacement of [3H]AMPA from GluA2-S1S2 receptor.
Assay [15] concerns the target T4, Glutamate receptor 2. Description: Displacement of [3H[AMPA from rat recombinant GluA2(R)o expressed in […] cells. The class given is cell-based.

Glutamate receptor ionotropic, kainate 3, sequence (P42264 whole entry): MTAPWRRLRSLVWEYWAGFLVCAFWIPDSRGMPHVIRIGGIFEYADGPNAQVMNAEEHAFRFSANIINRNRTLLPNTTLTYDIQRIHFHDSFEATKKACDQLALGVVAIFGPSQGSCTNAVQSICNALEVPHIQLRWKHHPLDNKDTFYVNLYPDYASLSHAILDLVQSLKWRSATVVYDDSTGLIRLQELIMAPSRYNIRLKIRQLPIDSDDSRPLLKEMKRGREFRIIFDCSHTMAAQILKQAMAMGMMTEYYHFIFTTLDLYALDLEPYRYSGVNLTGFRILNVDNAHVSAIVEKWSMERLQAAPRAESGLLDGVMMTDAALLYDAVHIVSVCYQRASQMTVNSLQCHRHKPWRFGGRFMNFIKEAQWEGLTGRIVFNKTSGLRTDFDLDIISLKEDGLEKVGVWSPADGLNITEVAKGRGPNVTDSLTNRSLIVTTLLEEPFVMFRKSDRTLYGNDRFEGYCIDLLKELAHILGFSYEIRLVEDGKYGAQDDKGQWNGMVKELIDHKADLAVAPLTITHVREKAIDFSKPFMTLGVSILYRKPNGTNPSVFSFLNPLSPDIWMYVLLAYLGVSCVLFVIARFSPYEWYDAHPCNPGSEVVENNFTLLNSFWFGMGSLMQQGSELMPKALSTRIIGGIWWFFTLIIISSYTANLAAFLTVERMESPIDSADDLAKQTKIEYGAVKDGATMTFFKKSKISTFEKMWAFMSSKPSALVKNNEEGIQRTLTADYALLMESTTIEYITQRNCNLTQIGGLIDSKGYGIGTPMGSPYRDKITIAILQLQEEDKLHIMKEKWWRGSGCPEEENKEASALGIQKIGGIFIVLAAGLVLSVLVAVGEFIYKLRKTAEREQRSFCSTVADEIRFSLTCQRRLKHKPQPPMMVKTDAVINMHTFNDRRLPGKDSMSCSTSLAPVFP
T2 sequence (P19492 whole entry): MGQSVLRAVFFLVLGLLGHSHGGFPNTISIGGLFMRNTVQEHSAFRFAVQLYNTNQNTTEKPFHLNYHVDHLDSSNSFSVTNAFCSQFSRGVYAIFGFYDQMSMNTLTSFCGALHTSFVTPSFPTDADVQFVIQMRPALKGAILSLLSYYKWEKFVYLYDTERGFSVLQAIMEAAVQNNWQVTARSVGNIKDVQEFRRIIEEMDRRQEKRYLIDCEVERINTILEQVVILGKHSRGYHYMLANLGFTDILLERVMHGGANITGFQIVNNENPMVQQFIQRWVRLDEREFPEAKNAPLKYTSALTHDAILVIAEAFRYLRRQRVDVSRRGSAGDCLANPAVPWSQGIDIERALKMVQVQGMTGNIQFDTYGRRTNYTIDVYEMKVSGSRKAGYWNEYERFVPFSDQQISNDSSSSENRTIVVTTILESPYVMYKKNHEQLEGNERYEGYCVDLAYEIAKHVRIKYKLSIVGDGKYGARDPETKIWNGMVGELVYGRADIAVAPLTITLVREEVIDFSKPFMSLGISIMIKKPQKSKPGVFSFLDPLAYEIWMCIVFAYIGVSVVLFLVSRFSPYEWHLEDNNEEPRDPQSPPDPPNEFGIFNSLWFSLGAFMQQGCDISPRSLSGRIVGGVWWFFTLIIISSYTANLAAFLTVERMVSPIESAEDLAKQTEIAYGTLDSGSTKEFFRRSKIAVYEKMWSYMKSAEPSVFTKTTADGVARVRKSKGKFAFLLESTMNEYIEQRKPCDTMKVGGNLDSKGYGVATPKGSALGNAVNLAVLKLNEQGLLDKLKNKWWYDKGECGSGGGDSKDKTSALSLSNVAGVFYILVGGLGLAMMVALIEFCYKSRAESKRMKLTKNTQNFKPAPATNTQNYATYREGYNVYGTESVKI
Glutamate receptor ionotropic, kainate 1, sequence (P22756 whole entry): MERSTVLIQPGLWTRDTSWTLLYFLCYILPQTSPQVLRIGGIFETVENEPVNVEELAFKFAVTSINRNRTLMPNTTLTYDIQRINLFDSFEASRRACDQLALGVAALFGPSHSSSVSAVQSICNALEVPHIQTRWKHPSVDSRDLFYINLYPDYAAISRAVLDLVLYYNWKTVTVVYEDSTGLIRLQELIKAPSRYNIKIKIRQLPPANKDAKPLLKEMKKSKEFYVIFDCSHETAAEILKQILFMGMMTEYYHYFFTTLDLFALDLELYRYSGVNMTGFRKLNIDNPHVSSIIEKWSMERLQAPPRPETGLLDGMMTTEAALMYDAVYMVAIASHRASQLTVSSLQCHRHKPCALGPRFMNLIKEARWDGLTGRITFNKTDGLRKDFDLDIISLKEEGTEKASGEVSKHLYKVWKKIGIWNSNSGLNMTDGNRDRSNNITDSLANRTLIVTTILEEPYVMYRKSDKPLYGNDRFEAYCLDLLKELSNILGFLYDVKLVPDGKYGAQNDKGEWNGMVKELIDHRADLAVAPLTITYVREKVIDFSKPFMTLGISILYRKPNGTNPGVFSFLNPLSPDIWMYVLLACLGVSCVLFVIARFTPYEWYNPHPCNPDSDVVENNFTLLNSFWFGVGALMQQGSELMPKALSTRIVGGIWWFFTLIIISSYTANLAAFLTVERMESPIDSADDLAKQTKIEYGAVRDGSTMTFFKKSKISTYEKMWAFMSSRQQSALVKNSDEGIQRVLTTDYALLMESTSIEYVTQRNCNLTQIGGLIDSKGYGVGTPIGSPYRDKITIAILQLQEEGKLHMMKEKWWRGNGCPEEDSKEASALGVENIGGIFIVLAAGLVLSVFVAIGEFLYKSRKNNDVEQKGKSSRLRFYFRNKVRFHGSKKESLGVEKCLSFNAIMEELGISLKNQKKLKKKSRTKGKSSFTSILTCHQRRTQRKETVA
T4 sequence (P19491 whole entry): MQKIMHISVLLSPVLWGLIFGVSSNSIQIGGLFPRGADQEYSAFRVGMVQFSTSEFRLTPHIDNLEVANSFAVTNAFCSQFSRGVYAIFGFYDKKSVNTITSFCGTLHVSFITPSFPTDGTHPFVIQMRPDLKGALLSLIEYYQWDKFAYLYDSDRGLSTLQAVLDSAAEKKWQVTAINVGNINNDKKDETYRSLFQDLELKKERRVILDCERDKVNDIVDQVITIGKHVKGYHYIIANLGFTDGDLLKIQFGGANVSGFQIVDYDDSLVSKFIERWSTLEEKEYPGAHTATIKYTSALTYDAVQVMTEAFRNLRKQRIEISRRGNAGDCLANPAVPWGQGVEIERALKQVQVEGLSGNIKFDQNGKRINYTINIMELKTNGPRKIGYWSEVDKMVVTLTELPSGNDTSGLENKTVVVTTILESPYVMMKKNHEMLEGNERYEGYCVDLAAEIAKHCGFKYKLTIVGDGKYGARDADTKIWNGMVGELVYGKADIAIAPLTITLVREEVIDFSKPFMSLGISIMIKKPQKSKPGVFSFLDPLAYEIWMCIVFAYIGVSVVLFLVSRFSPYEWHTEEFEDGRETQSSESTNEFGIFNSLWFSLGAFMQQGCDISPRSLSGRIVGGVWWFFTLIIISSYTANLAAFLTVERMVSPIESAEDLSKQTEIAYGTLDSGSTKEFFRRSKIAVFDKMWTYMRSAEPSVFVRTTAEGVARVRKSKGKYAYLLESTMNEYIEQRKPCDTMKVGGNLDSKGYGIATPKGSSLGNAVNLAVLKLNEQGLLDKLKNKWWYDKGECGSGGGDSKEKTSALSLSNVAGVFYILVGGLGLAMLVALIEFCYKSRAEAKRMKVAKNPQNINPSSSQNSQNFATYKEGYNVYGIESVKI
T3 sequence (P19493 whole entry): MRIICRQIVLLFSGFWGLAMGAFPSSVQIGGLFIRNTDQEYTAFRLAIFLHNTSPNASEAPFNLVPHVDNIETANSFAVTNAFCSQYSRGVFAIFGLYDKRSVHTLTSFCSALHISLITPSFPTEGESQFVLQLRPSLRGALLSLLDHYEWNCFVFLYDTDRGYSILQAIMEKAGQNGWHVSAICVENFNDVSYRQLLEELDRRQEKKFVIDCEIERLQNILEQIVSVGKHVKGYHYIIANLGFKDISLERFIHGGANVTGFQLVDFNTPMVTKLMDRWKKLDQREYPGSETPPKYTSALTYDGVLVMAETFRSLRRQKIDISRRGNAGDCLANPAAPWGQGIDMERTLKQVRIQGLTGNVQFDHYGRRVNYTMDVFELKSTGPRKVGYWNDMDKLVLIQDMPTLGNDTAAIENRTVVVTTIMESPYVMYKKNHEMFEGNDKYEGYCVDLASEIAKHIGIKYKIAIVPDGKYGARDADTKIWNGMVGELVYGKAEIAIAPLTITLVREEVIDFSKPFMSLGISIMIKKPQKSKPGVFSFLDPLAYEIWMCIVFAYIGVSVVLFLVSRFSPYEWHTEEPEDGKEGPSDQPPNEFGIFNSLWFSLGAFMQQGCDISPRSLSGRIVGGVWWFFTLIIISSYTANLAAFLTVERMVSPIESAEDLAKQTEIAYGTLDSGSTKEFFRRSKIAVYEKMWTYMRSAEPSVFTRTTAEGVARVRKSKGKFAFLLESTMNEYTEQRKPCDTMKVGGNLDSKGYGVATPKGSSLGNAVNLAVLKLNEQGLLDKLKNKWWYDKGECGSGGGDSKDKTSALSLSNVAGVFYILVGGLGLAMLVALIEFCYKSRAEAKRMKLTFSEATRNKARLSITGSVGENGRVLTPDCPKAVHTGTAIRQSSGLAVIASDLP
Glutamate receptor 2 (Homo sapiens, UniProt P42262), sequence (P42262 whole entry): as the sequence (P19491 whole entry) above, with T191M, A291T, G764R, P852A counted along it

In the case of `O=C(O)[C@H]1Cc2c(O)noc2CN1`, the IC50 (commonly the midpoint of a concentration-inhibition curve) in assay [1] is 0.47 µM; in assay [2], more than 100 µM. The Ki (commonly a measure of affinity in units of concentration, obtained from inhibition or displacement) in [3] is more than 100 µM; in [4] it was 0.36 µM; in assay [5], 0.84 µM; in assay [6] it was 0.64 µM; in assay [7], 10.1 µM; in assay [8], more than 100 µM. Moreover, in assay [9], the EC50 (usually the concentration giving half of the maximal effect) was found to be 22.3 µM.
For the compound `O=C(O)C1NCCc2c1o[nH]c2=O` (racemic), the figures for the half-inhibitory concentration (IC50) in assay [1] and in assay [2] were 0.37 µM and more than 100 µM, respectively. Also, the Ki in [3] was more than 100 µM; in [4], 0.18 µM; in assay [5], 4.52 µM; in [6], 13.5 µM; in assay [7], 4.48 µM; in assay [8], more than 100 µM. In addition, the results for the Ki in assay [10] and in [14] were 29.8 µM and 0.108 µM, respectively. Further, the EC50 was 82.8 µM in [11], 34.6 µM in assay [9], 637 µM in [12] and more than 1000 µM in [13].
`O=C(O)C1Cc2c(O)noc2CN1` (racemic): the inhibition constant Ki in assay [10] amounted to 54 µM; in [14], 0.494 µM.
Take `NC(Cc1onc(O)c1Cl)C(=O)O` (racemic): the IC50 in assay [1] was 0.22 µM; in [2], more than 100 µM. The Ki is 18 µM in [3]; 0.13 µM in assay [4]; 0.37 µM in [15]; 27.5 µM in assay [5]; 11.9 µM in [6]; 6.8 µM in [7]. Besides, the Ki in assay [8] is more than 100 µM; in assay [10], 90.5 µM. Also, the concentration for a half-maximal effect (EC50) in assay [11] came to 4.7 µM.
On to `Cc1onc(O)c1C[C@H](N)C(=O)O` [(S)-AMPA], for which the Ki in [8] is more than 1000 µM; in [10], 42.7 µM.
For the compound `N[C@H](C(=O)O)c1cc(O)no1` [IBOTENIC ACID], the results for the half-inhibitory concentration (IC50) in [1] and in assay [2] were more than 100 µM and 22 µM, respectively. Further, the Ki in assay [4] was more than 100 µM; in [15] it was more than 100 µM; in assay [5], more than 100 µM; in assay [6] it was more than 100 µM; in assay [7] it was 2.43 µM; in assay [8], 3.23 µM. Further, the Ki in assay [10] stood at 1.74 µM.
